# Results as given in ChEMBL document CHEMBL2062476, “One pot efficient diversity oriented synthesis of polyfunctional styryl thiazolopyrimidines and their bio-evaluation as antimalarial and anti-HIV agents” (Eur J Med Chem, 2012).
# Experiments:
# Plasmodium falciparum [1] = assay: Antimalarial activity against chloroquine resistant Plasmodium falciparum K1 infected in RBCs incubated for 72 hrs by SYBRgreen dye based fluorometric assay; assay type: functional, organism-based; conditions: K1, 72 h
# Outline: (§1)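 Parasites kept in RPMI-1640 (HEPES) with 0.5% AlbuMaxII, 0.2% glucose, 0.2% NaHCO3, 15 µM hypoxanthine, 37 °C, 5% CO2. Compounds in DMSO (10mg/mL stock), two-fold serial dilutions. Infected erythrocytes added at 4% haematocrit, 1% parasitaemia, incubated 72 h. Lysis buffer with SYBR green added for 4 h in the dark at room temp. Fluorescence read at ex 485/em 535 nm. IC50 taken from parasite DNA content relative to controls.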
# [2] = Cytotoxicity against african green monkey Vero C1008 cells incubated for 72 hrs by resazurin dye based fluorometric assay; assay type: cell-based; conditions: chlorocebus sabaeus
# Outline: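 Vero (C1008) cells grown in MEM with 15% FBS, 37 °C, 5% CO2; trypsinized, seeded at 1 × 10^5 cells/mL and left to adhere overnight. Serial compound dilutions added for 72 h. Resazurin added, fluorescence read after 4 h; CC50 derived from viability.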
# [3] = system: Human immunodeficiency virus; assay: Inhibition of HIV reverse transcriptase activity at 100 ug/ml incubated at 37 degC for 1 hr by ELISA RT assay
# Outline: (§2)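 Colorimetric ELISA kit: template/primer with dNTPs (digoxigenin- and biotin-labelled dUTP) plus HIV-1 RT in lysis buffer, 60 µl total, 37 °C for 1 h; no-RT lysis buffer as negative control. Product captured on streptavidin plate 1 h at 37 °C, anti-DIG-POD (200 mU/mL) 1 h, ABTS substrate; OD 405 nm (reference 490 nm).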
# [4] = system: Human immunodeficiency virus; assay: Inhibition of HIV reverse transcriptase activity at 10 ug/ml incubated at 37 degC for 1 hr by ELISA RT assay; outline: as §2
# [5] = Selectivity index, ratio of CC50 for african green monkey Vero C1008 cells to IC50 for chloroquine sensitive Plasmodium falciparum 3D7; assay type: functional
# Outline: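 SI = CC50 in Vero cells (resazurin, 72 h) divided by IC50 against P. falciparum 3D7. The IC50 came from a SYBR green assay: cultures in RPMI-1640 with 0.5% AlbuMaxII and 15 µM hypoxanthine, 4% haematocrit, 1% parasitaemia, two-fold dilutions, 72 h at 37 °C. Lysis with SYBR green for 4 h, read at ex 485/em 535 nm.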
# [6] = Selectivity index, ratio of CC50 for african green monkey Vero C1008 cells to IC50 for chloroquine resistant Plasmodium falciparum K1; assay type: functional
# Outline: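 Vero C1008 cells grown in MEM with 15% FBS. Seeded at 1 × 10^5 cells/mL, left to adhere overnight, then exposed to serial compound dilutions for 72 h. Viability read by resazurin fluorescence after 4 h and CC50 derived. SI = CC50 / IC50 against K1, with IC50 from the 72 h SYBR green parasite assay.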
# Plasmodium falciparum [7] = assay: Antimalarial activity against chloroquine sensitive Plasmodium falciparum 3D7 infected in RBCs incubated for 72 hrs by SYBRgreen dye based fluorometric assay; assay type: functional, organism-based; conditions: 3D7, 72 h; outline: as §1
Structure (SMILES),IC50 (Plasmodium falciparum [1]) [µg/mL],CC50 at 72 h [2] [µg/mL],inhibition [3] [%],inhibition [4] [%],Ratio CC50/IC50 [5],Ratio CC50/IC50 [6],IC50 (Plasmodium falciparum [7]) [µg/mL]
CC1=CSC2=NC(/C=C/c3ccc(Cl)cc3)=C(C(=O)/C=C/c3ccc(Cl)cc3)C(c3ccc(Cl)cc3)N12 (centres undefined),0.6,309,11.4,10.6,363.57,515.05,0.85
COc1ccc(C2C(C(=O)/C=C/c3cccs3)=C(/C=C/c3cccs3)N=C3SC=C(C)N32)cc1 (centres undefined),2.03,235,54.4,47.7,45.48,115.83,5.17
CC1=CSC2=NC(/C=C/c3ccc4c(c3)OCO4)=C(C(=O)/C=C/c3ccc4c(c3)OCO4)C(c3ccccc3)N12 (centres undefined),1.09,497,–,–,97.97,455.71,5.07
CC1=CSC2=NC(/C=C/c3ccccc3Cl)=C(C(=O)/C=C/c3ccccc3Cl)C(c3ccccc3)N12 (centres undefined),0.36,206,73.4,38.9,367.88,572.25,0.56
CC1=CSC2=NC(/C=C/c3ccccc3)=C(C(=O)/C=C/c3ccccc3)C(c3ccccc3)N12 (centres undefined),0.79,195,49.6,42.3,342.93,247.43,0.57
COc1ccc(C2C(C(=O)/C=C/c3ccc(Cl)cc3)=C(/C=C/c3ccc(Cl)cc3)N=C3SC=C(C)N32)cc1 (centres undefined),1.49,273,50.9,31.2,51.42,182.89,5.3
CC1=CSC2=NC(/C=C/c3ccc(Br)cc3)=C(C(=O)/C=C/c3ccc(Br)cc3)C(c3ccccc3)N12 (centres undefined),2.5,282,55.4,39.8,52.48,112.93,5.38
COc1cc(/C=C\C2=C(C(=O)/C=C/c3cc(OC)c(OC)c(OC)c3)C(c3cc(OC)c(OC)c(OC)c3)N3C(C)=CSC3=N2)cc(OC)c1OC (centres undefined),< 0.76,167,55.9,48.4,24.44,>219.3,6.82
COc1ccc(C2C(C(=O)/C=C/c3ccccc3)=C(/C=C/c3ccccc3)N=C3SC=C(C)N32)cc1 (centres undefined),0.85,211,48.6,39.4,99.95,248.11,2.11
COc1ccc(/C=C/C(=O)C2=C(/C=C/c3ccc(OC)cc3)N=C3SC=C(C)N3C2c2cc(OC)c(OC)c(OC)c2)cc1 (centres undefined),0.71,348,51.3,30.1,221.57,489.94,1.57
CC1=CSC2=NC(/C=C/c3ccccc3Cl)=C(C(=O)/C=C/c3ccccc3Cl)C(c3ccc(Cl)cc3)N12 (centres undefined),2.79,430,26.1,18,72.84,154.03,5.9
COc1cc(/C=C/C(=O)C2=C(/C=C/c3cc(OC)c(OC)c(OC)c3)N=C3SC=C(C)N3C2c2ccccc2)cc(OC)c1OC (centres undefined),< 0.3,260,66.9,5.69,520.94,>868.23,0.5
CC1=CSC2=NC(/C=C/c3ccc(Cl)cc3)=C(C(=O)/C=C/c3ccc(Cl)cc3)C(c3ccccc3)N12 (centres undefined),2.71,252,53.4,42.6,49.03,93.17,5.15
CC1=CSC2=NC(/C=C/c3ccccc3)=C(C(=O)/C=C/c3ccccc3)C(c3ccc(Cl)cc3)N12 (centres undefined),0.27,320,30.6,23.6,639.3,1183.89,0.5
CC1=CSC2=NC(/C=C/c3ccc(Br)cc3)=C(C(=O)/C=C/c3ccc(Br)cc3)C(c3ccc(Cl)cc3)N12 (centres undefined),1.22,420,26.5,17.8,330.51,344.06,1.27
CC1=CSC2=NC(/C=C/c3cccc(Cl)c3)=C(C(=O)/C=C/c3cccc(Cl)c3)C(c3ccccc3)N12 (centres undefined),1.2,286,54.5,15.4,361.96,238.29,0.79
CC1=CSC2=NC(/C=C/c3ccc(OCc4ccccc4)cc3)=C(C(=O)/C=C/c3ccc(OCc4ccccc4)cc3)C(c3ccc(Cl)cc3)N12 (centres undefined),19.6,> 500,18.6,17.6,>71.74,>25.56,6.97
CC1=CSC2=NC(/C=C/c3ccc(F)cc3)=C(C(=O)/C=C/c3ccc(F)cc3)C(c3ccccc3)N12 (centres undefined),1.59,306,59.2,30,114.22,192.53,2.68
COc1ccc(C2C(C(=O)/C=C/c3ccc(F)cc3)=C(/C=C/c3ccc(F)cc3)N=C3SC=C(C)N32)cc1 (centres undefined),1.09,261,41.4,9.22,50.65,239.29,5.15
Cc1ccnc2c1NC(=O)c1cccnc1N2C1CC1,–,–,–,97.9,–,–,–
CC1=CSC2=NC(/C=C/c3ccc(OCc4ccccc4)cc3)=C(C(=O)/C=C/c3ccc(OCc4ccccc4)cc3)C(c3ccccc3)N12 (centres undefined),4.3,> 500,56.3,47.7,>20.39,>116.28,24.5
CC1=CSC2=NC(/C=C/c3cccc(Cl)c3)=C(C(=O)/C=C/c3cccc(Cl)c3)C(c3ccc(Cl)cc3)N12 (centres undefined),< 0.76,317,16.6,13.2,141.02,>417.5,2.25
COc1ccc(/C=C/C(=O)C2=C(/C=C/c3ccc(OC)cc3)N=C3SC=C(C)N3C2c2ccccc2)cc1 (centres undefined),< 0.76,358,32.7,40.6,163.56,>471.31,2.19
COc1ccc(C2C(C(=O)/C=C/c3ccc4c(c3)OCO4)=C(/C=C/c3ccc4c(c3)OCO4)N=C3SC=C(C)N32)cc1 (centres undefined),1.14,418,70.8,58.8,106,–,3.94
